Each structure is given as a SMILES string. Values after ≈ are worked out from the molar mass of the structure shown. Active and inactive are the calls of the source. The rule behind the calls is not given here.

The subject of experiment [1] is Neisseria gonorrhoeae. Briefly: microbe, parasite or virus in culture. As to conditions: isolate 136.
Experiment [2] relates to Neisseria gonorrhoeae. As to the kind of experiment: Antimicrobial activity against Neisseria gonorrhoeae isolate 252611 NG-MAST sequence type 470 harboring A2059G mutation in 23S rRNA V domain allele 1, allele 2, allele 3 and allele 4 selected after 0.5 to 8 mg/L of erythromycin by Etest. The experiment is classed as functional. Put shortly: (§1)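 Single-colony expansions of the parent isolate (~1 × 10^8 CFU by viable count) were spread on GC agar with 1% IsoVitaleX containing erythromycin in 2-fold steps from 0.5 to 8.0 mg/liter, and incubated 24 h at 36°C under 5% CO2. Growth on the highest-concentration plate was subcultured, confirmed as gonococcus (Gram stain, oxidase, Phadebact GC), and azithromycin and erythromycin MICs were read by Etest. Passages were run in duplicate.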

Experiment [3] relates to Neisseria gonorrhoeae. Briefly: Antimicrobial activity against Neisseria gonorrhoeae harboring A2059G mutation in 23S rRNA V domain allele 1, allele 2 and allele 4 by Etest. The experiment is classed as functional. The procedure, abridged: (§2)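 Isolates were revived from −80°C cryopreservative stocks by 18 to 20 h of growth on GC agar base with 1% IsoVitaleX at 36°C under 5% CO2, then subcultured. Erythromycin and azithromycin MICs were read by Etest.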

Experiment [4] has as its system Neisseria gonorrhoeae. Briefly: Antimicrobial activity against Neisseria gonorrhoeae isolate 254921 NG-MAST sequence type 649 by Etest. The experiment is classed as functional. Put shortly: as §2
The test system of experiment [5] is Neisseria gonorrhoeae. As to the kind of experiment: Antimicrobial activity against Neisseria gonorrhoeae C2611T mutation in 23S rRNA domain V allele 3 by Etest. The class given is functional. Put shortly:
as §2

The test system of experiment [6] is Neisseria gonorrhoeae. As to the kind of experiment: Antimicrobial activity against Neisseria gonorrhoeae harboring A2059G mutation in 23S rRNA domain V allele 2 by Etest. The class given is functional. Put shortly:
as §2

The subject of experiment [7] is Neisseria gonorrhoeae. As to the kind of experiment: Antimicrobial activity against Neisseria gonorrhoeae isolate 136 NG-MAST sequence type 1704 harboring A2059G mutation in 23S rRNA V domain allele 1, allele 2, allele 3 and allele 4 selected after 0.5 to 8 mg/L of erythromycin by Etest. The class given is functional. Put shortly:
as §1

Experiment [8] deals with Neisseria gonorrhoeae. Briefly: Antimicrobial activity against Neisseria gonorrhoeae isolate 252611 NG-MAST sequence type 470 harboring A2059G mutation in 23S rRNA V domain allele 2 by Etest. The experiment is classed as functional. The procedure, abridged: as §2
Experiment [9] concerns Neisseria gonorrhoeae. As to the kind of experiment: Antimicrobial activity against Neisseria gonorrhoeae harboring A2059G mutation in 23S rRNA V domain allele 1, allele 2, allele 3 and allele 4 by Etest. The experiment is classed as functional. The procedure, abridged:
as §2

In experiment [10] the test system is Neisseria gonorrhoeae. As to the kind of experiment: Antimicrobial activity against Neisseria gonorrhoeae isolate 254921 NG-MAST sequence type 649 selected after 2 to 8 mg/L of compound by Etest. The class given is functional.
Experiment [11] concerns Neisseria gonorrhoeae. As to the kind of experiment: microbe, parasite or virus in culture. As to conditions: isolate 352521.
Experiment [12] has as its system Neisseria gonorrhoeae. Briefly: Antimicrobial activity against Neisseria gonorrhoeae isolate 352521 NG-MAST sequence type 1443 harboring A2059G mutation in 23S rRNA V domain allele 1, allele 2, allele 3 and allele 4 selected after 0.5 to 8 mg/L of erythromycin by Etest. The experiment is classed as functional. The procedure, abridged:
as §1

Experiment [13] relates to Neisseria gonorrhoeae. As to the kind of experiment: microbe, parasite or virus in culture.
For experiment [14], the system named is Neisseria gonorrhoeae. Briefly: microbe, parasite or virus in culture. The source holds these as a separate data set.
For experiment [15], the system named is Neisseria gonorrhoeae. Briefly: Antimicrobial activity against Neisseria gonorrhoeae harboring A2059G mutation in 23S rRNA V domain allele 1, allele 3 and allele 4 by Etest. The experiment is classed as functional. Put shortly:
as §2

The subject of experiment [16] is Neisseria gonorrhoeae. Briefly: Antimicrobial activity against Neisseria gonorrhoeae harboring A2059G mutation in 23S rRNA domain V allele 4 by Etest. The class given is functional. Put shortly: as §2
Experiment [17] deals with Neisseria gonorrhoeae. Briefly: Antimicrobial activity against Neisseria gonorrhoeae expressing wild type 23S rRNA by Etest. The experiment is classed as functional. Put shortly:
as §2

Experiment [18] deals with Neisseria gonorrhoeae. Briefly: Antimicrobial activity against Neisseria gonorrhoeae isolate 254921 NG-MAST sequence type 649 selected after 4 mg/L of erythromycin by Etest. The experiment is classed as functional, organism-based.

For `CC[C@H]1OC(=O)[C@H](C)[C@@H](O[C@H]2C[C@@](C)(OC)[C@@H](O)[C@H](C)O2)[C@H](C)[C@@H](O[C@@H]2O[C@H](C)C[C@H](N(C)C)[C@H]2O)[C@](C)(O)C[C@@H](C)CN(C)[C@H](C)[C@@H](O)[C@]1(C)O` [AZITHROMYCIN], the MIC is 0.25 mg/L (≈ 0.334 µM) in the experiment on Neisseria gonorrhoeae [1]; more than 256 mg/L with Neisseria gonorrhoeae [2]; not below 256 mg/L against Neisseria gonorrhoeae [3]; 0.25 mg/L (≈ 0.334 µM) against Neisseria gonorrhoeae [4]; 0.06 mg/L (≈ 0.0801 µM) against Neisseria gonorrhoeae [5]; 0.06 mg/L (≈ 0.0801 µM) against Neisseria gonorrhoeae [6]. Besides, the MIC is more than 256 mg/L against Neisseria gonorrhoeae [7]; 0.38 mg/L (≈ 0.507 µM) with Neisseria gonorrhoeae [8]; not below 256 mg/L in the experiment with Neisseria gonorrhoeae [9]; 1.5 mg/L (≈ 2 µM) with Neisseria gonorrhoeae [10]; 0.25 mg/L (≈ 0.334 µM) with Neisseria gonorrhoeae [11]; more than 256 mg/L against Neisseria gonorrhoeae [12]. The MIC was 2 mg/L (≈ 2.67 µM) in the experiment with Neisseria gonorrhoeae [13]; 2 mg/L (≈ 2.67 µM) against Neisseria gonorrhoeae [14]; not below 256 mg/L against Neisseria gonorrhoeae [15]; 0.06 mg/L (≈ 0.0801 µM) in the experiment on Neisseria gonorrhoeae [16]; 0.06 mg/L (≈ 0.0801 µM) against Neisseria gonorrhoeae [17].

Turning to `CC[C@H]1OC(=O)[C@H](C)[C@@H](O[C@H]2C[C@@](C)(OC)[C@@H](O)[C@H](C)O2)[C@H](C)[C@@H](O[C@@H]2O[C@H](C)C[C@H](N(C)C)[C@H]2O)[C@](C)(O)C[C@@H](C)C(=O)[C@H](C)[C@@H](O)[C@]1(C)O` [ERYTHROMYCIN], in the experiment with Neisseria gonorrhoeae [18], the outcome was Active. The MIC against Neisseria gonorrhoeae [4] is 3 mg/L (≈ 4.09 µM); in the experiment on Neisseria gonorrhoeae [10] it was 4 mg/L (≈ 5.45 µM).

For the origin of these results see ChEMBL document CHEMBL1671714, “High-level azithromycin resistance occurs in Neisseria gonorrhoeae as a result of a single point mutation in the 23S rRNA genes” (2010).
